# Source: ChEMBL document CHEMBL4513216, “Probing the Open Global Health Chemical Diversity Library for Multistage-Active Starting Points for Next-Generation Antimalarials” (ACS Infect Dis, 2020)
# Assay: Toxicity liver stage against HepG2, at 10uM
# Format: cell-based
# Parameters: test concentration 10 uM, cell line HepG2-A16-CD81EGFP
# Conditions: human, HepG2-A16-CD81EGFP cells; read-out: INHIBITION
# How it was run: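 Uninfected HepG2-A16-CD81EGFP cells, 3 × 10^3 per well, 1536-well, plated on prespotted compound at 10 μM final, parasite-free screening media added to match infected plates; puromycin 10 μM positive, DMSO 0.5% negative; run in parallel with 48 h PbLuc assay at 37 °C, 5% CO2; viability by CellTiter-Glo luminescence, normalized to controls.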
row,SMILES,cytotoxicity at 10 µM [%]
1,COC(=O)c1ccc2c(-c3ccnc(NCCO)n3)c[nH]c2c1,-12.8
2,Cn1cc(NC(=O)CNC(=O)N2CCN(c3ccc(F)cc3)CC2)cn1,2.27
3,Cc1cc(O)cc(=O)n1CCCC(=O)Nc1n[nH]c2ccccc12,-10.6
4,COCCn1ccc2c(NC(=O)c3n[nH]c4c3CCC4)cccc21,-1.6
5,COc1ccc(S(=O)(=O)NCC(c2cccn2C)N(C)C)cc1F (stereo not drawn),-0.418
6,CC(O)(CNC(=O)c1c(F)cccc1Cl)C1CC1 (stereo not drawn),-8.87
7,CN(C)CC(=O)N1CCC2(CCN(Cc3cccc(F)c3)CC2)C1,1.11
8,CS(=O)(=O)N1CCc2nc(NC(=O)Nc3c(F)cccc3F)sc2C1,-10.4
9,CCC(=O)N1CCC(c2nc3ccc(NC(C)C)cn3n2)CC1,-10.2
10,CCC(CCNC(=O)c1cc(C2CC2)nc2c1cnn2C)n1cccn1 (stereo not drawn),2.04
11,COCC(=O)N1CCC(c2c(C(=O)N(C)C)sc3ncccc23)C1 (stereo not drawn),1.55
12,CN(CC1(C)COC1)C(=O)c1cc(-c2cnn(C)c2)nc2ccccc12,0.89
13,Cc1c[nH]nc1C1CCN(c2cnccn2)C1 (stereo not drawn),5.3
14,O=C(O)c1ccccc1-c1ccc(CN2CCC(CO)CC2)cn1,2.45
15,CN1CCC(c2nccnc2Nc2cnccn2)CC1,-4.27
16,CC(=O)N1CCC(c2cccc(Oc3ccccc3)n2)CC1,-0.0757
17,COCCN1CCCC(c2ncc(C(=O)N(C)C)c(C)n2)C1 (stereo not drawn),-1.21
18,CC(=O)N1CCOC(c2nc(N(C)C)ncc2-c2cccc(F)c2)C1 (stereo not drawn),-27.5
19,CC(=O)NCC(=O)N1CCC(c2cncc(Oc3cccnc3)n2)CC1,-19.5
20,CS(=O)(=O)c1snnc1C1CCCN(Cc2ccncc2)C1 (stereo not drawn),-11.5
21,CN(CC1(O)CCCN(c2ccccn2)C1)C(=O)Cc1ccsc1 (stereo not drawn),-1.11
22,Cn1ccc(C(=O)Nc2nccn2Cc2ccccc2Cl)cc1=O,-1.92
23,CCC(NC(=O)NCc1nncn1CC)c1ccc(OC)cc1 (stereo not drawn),1.97

row,SMILES,cytotoxicity at 10 µM [%]
1,COc1ccccc1CC1CCCN1C(=O)c1cn[nH]c1C (stereo not drawn),0.58
2,Cc1ccc(NC(=O)N2CC[C@@H](O)C2)c(-c2nc(C3CC3)no2)c1,-4.16
3,Cc1nn(CC(=O)NCC2(C(N)=O)CCOCC2)c(C)c1Cl,2.83
4,CC(C)CCC(=O)NC(C#N)CC(C)C (stereo not drawn),2.53
5,O=S(=O)(c1ccc(Cl)s1)N1CCCn2ncnc21,-3.06
6,CCOCC(=O)N(C)Cc1nc(C(F)(F)F)cs1,2.49
7,Cc1nc(CSc2ccc(C(F)(F)F)cn2)no1,-3.38
8,Cn1ncc(C(=O)OCC2CCN(c3ccccc3)C2)c1C(F)F (stereo not drawn),-5.44
9,CC(C(=O)Nc1ccnn1C(C)C)N1CCN(Cc2ccon2)CC1 (stereo not drawn),0.72
10,NC(=O)NC(=O)Cn1ccc2sccc2c1=O,0.354
11,COc1ncccc1NC(=O)N1CCCC1c1cc(C)no1 (stereo not drawn),-9.66
12,OC(CN(Cc1ccccc1)Cc1cscn1)c1cccs1 (stereo not drawn),4.74
13,Cc1cc(N2CCC(NCCOc3ccccc3)CC2)nc(C)n1,-6.11
14,Cc1nc(CCNC(C)c2ccc3c(c2)OCCCO3)cs1 (stereo not drawn),3.3
15,CC(=O)Nc1nc(C(=O)NCCOc2cccc(C)c2)cs1,-0.794
16,COc1ccccc1C(=O)Nc1c(C)cnn1CC1CC1,-3.47
17,CNC(=O)c1ccc(OC)c(NCc2noc(-c3cccs3)n2)c1,2.76
18,CC(CNC(=O)c1c[nH]nn1)Oc1ccccc1Br (stereo not drawn),-0.509
19,Cn1cc(N2CCCC(SCc3ccco3)C2=O)cn1 (stereo not drawn),17.3
20,CCCC(=O)NCC(=O)NC(c1ccc(Cl)cc1)C(F)(F)F (stereo not drawn),-3.63
21,CC(C)c1ccc(NC(=O)c2ncc(C(N)=O)cc2Cl)cc1,-1.85
22,COc1ccccc1NC(=O)NCc1cn[nH]c1,16.9
23,Cc1ccc(CCCC(=O)N2CCCC(CS(N)(=O)=O)C2)s1 (stereo not drawn),17.9

row,SMILES,cytotoxicity at 10 µM [%]
1,COCCC1(CNC(=O)NCC2CN(C)CCN2C)CCC1 (stereo not drawn),6.35
2,CC(=O)N1CCCC(C(=O)NCCc2ccc(F)c(Br)c2)C1 (stereo not drawn),4.64
3,Cc1nc(Cn2c3c(ccc2=O)CC(N)CC3)cs1 (stereo not drawn),1.88
4,COCCN1CCN(S(=O)(=O)C2CC2)Cc2cccnc21,4.73
5,CCOCC1CC2(CCN(C(=O)c3cscn3)CC2)CO1 (stereo not drawn),2.42
6,Cc1ccc(N2CCC3(CCN(C(=O)c4ccsc4)CC3)CC2)nn1,2.19
7,Cn1cccc1C(=O)N1CCn2cc(CNC(=O)CC3CC3)nc2C1,3.11
8,NC(=O)[C@H]1CCCN(c2nccc(-c3ccncc3)n2)C1,-5.03
9,CCc1noc(CN(CC)Cc2cc3ccc(C)cc3[nH]c2=O)n1,0.417
10,CC(C)n1cnnc1CN(C)C1CCCNC1 (stereo not drawn),6.9
11,COC(=O)C1CCCCN1C(=O)c1cn(C/C=C/c2ccccc2)nn1 (stereo not drawn),3.98
12,CCn1c(C2CCN(C(=O)c3cc(CC(C)C)no3)CC2)nn(C)c1=O,-2.51
13,CCC(CO)N(C/C(C)=C/c1ccco1)Cc1ccco1 (stereo not drawn),-3.41
14,COCC[C@]1(O)CCN(C(=O)C2CCN(C3CCCC3)CC2)C[C@H]1C,-0.292
15,O=C(NCCc1cccs1)N1CCCC2(CCC(=O)N(C3CC3)C2)C1 (stereo not drawn),-7.82
16,C[C@@H]1CN(S(=O)(=O)N2CCCC2)C[C@@]1(O)C1CC1,-5.07
17,N[C@H]1CN(C(=O)c2ccc3[nH]c(CO)nc3c2)C[C@@H]1c1ccccc1,-1.82
18,CCn1c(CC2CCN(C(=O)C3COCCO3)CC2)nn(C)c1=O (stereo not drawn),-0.525
19,Cc1cc(N2CCC3(CC2)C(C(=O)O)CC(=O)N3C)nc2ccccc12 (stereo not drawn),-1.6
20,CC(c1ccccn1)N(C)Cc1cccc(C(=O)Nc2nccn2C)c1 (stereo not drawn),14.6
21,CC(Nc1nc(-c2ccccc2)nc2c1CCNCC2)c1nccs1 (stereo not drawn),2.49
22,O=S(=O)(Cc1ccccc1Cl)NCCCN1CCCC1,-4.54
23,CSc1cccc(CN(C)C(=O)c2ccc(C3CCCNC3)cc2)c1 (stereo not drawn),-3.07

row,SMILES,cytotoxicity at 10 µM [%]
1,CCn1c(N)nc2cc(C(=O)NCCc3ccccc3C)cnc21,-10.8
2,COc1ccc(Cc2nnc(SC)o2)cc1OC,-13.8
3,Cc1c(NC(=O)c2noc3c2CCCC3)cnn1C,-5.41
4,CC(C)Cc1cc(NC(=O)c2ccccc2)n(C)n1,-3.37
5,Cc1cnc(CN(C)C2CCCN(Cc3noc(C4CC4)n3)C2)cn1 (stereo not drawn),-2.13
6,Cc1cnn(C2CN(CC(=O)NCCc3c[nH]c4ccccc34)C2)c1,-4.01
7,CC(=O)N1CCCN(C(=O)CCc2c(C)nc3ccnn3c2C)CC1,-3.12
8,N#Cc1ccccc1N1CCCN(C(=O)NCc2cc[nH]n2)CC1,0.428
9,CC(=O)N(Cc1noc(C2CC2)n1)C1CCN(Cc2ccccn2)C1 (stereo not drawn),-5.72
10,CC(C(=O)Nc1ccc(N2CCCC2)nc1)n1cccn1 (stereo not drawn),-17.1
11,O=C(CCCc1ccccn1)N1CCCC(n2cccn2)C1 (stereo not drawn),-10.7
12,CN1CCC(N(C)C(=O)c2cnc3c(cnn3C3CCCC3)c2)CC1,-26.9
13,O=C(c1ccc(-n2cnnc2)cc1)N1CCCC(n2ccnc2)C1 (stereo not drawn),-10.7
14,CCOCC(O)CN1CCN(C(=O)c2cccc(CC#N)c2)CC1 (stereo not drawn),-16.4
15,COc1c(C)cnc(CN2CCOC(CNc3cccnn3)C2)c1C (stereo not drawn),-10.5
16,Cc1cnc(CN2CCCC2c2noc(C(C)C)n2)cn1 (stereo not drawn),-15.1
17,Cc1nccn1CCCC(=O)N1CCCN(c2cccnn2)CC1,-9.35
18,CC(C(=O)NCc1ccc(N2CCCCC2)nc1)S(C)(=O)=O (stereo not drawn),-8.81
19,c1ccc2oc(CCCN3CCCC3c3noc(C4CC4)n3)nc2c1 (stereo not drawn),-13.5
20,Cn1nc2c(cc1=O)CN(Cc1coc(-c3cccc(F)c3)n1)CC2,-12.6
21,O=C(c1cc2cc(I)ccc2[nH]1)N1CCC(Nc2cccnn2)CC1,-8.12
22,CC(=O)N(Cc1ncc(C)o1)C1CCN(Cc2ccccc2C#N)C1 (stereo not drawn),-15.5
23,CC(C)c1nc(C2CCCN(C(=O)c3nccn4ccnc34)C2)no1 (stereo not drawn),-12.7

row,SMILES,cytotoxicity at 10 µM [%]
1,CCc1nnc(C2Cc3ccccc3CN2Cc2nc(C)no2)o1 (stereo not drawn),-7.78
2,CN(C)c1cc(CNC(=O)c2cccnc2O)ccn1,-5.26
3,CCOc1ccccc1-c1noc(CN2CCOC(CN(C)C)C2)n1 (stereo not drawn),-5
4,CC1CN(C)CCN1C(=O)c1ccn(-c2cccc(Cl)c2)n1 (stereo not drawn),-26.3
5,CC(C)C(Sc1nnc(C2CC2)n1C1CC1)C(=O)NCc1cccnc1 (stereo not drawn),-11.2
6,O=C(c1ccc(Cl)c(Cl)c1)N1CCCC(n2cncn2)C1 (stereo not drawn),-5.16
7,Cc1ccc(S(=O)(=O)N2CCOc3ccccc32)cc1C(=O)O,-0.524
8,CC(C)n1ccnc1CN1CCCN(C(=O)c2cccnc2O)CC1,1.74
9,CCc1nc(C2CCCN2CCc2ccccn2)no1 (stereo not drawn),-7.03
10,CCOc1nnc(CN2CCOC(CNc3cccnn3)C2)s1 (stereo not drawn),1.82
11,CCn1cnnc1CNC(=O)NC(C)C(C)C (stereo not drawn),-6.15
12,Cc1cc(C)c(N(CC(O)CNCc2ccco2)S(C)(=O)=O)c(C)c1 (stereo not drawn),-12.5
13,CN(C)[C@@H]1CCN(c2ncc(F)cn2)[C@H]1Cc1cccnc1,2.53
14,CCOC(=O)CN1CC(c2nc(-c3ccsc3)no2)C1,-12.3
15,CN(C)CCN1C(=O)CCC12CCCN(C(=O)N(C)C)CC2 (stereo not drawn),4.56
16,CN1CCOC2(CCCN(C(=O)C3CCCCC3)C2)C1 (stereo not drawn),-6.66
17,O=C(C1CC1)N1CCC2(CCN2Cc2ccc(F)cc2)C1 (stereo not drawn),1.55
18,O=C(c1n[nH]c2c1CN(C1CCOC1)CC2)N1CCOCC1 (stereo not drawn),4.88
19,CN(C)C(=O)CN1C(=O)CCC12CCN(Cc1cccs1)CC2,-2.6
20,O=C1CC2(CCN(CC3CCOC3)CC2)c2ccccc2N1CC1CC1 (stereo not drawn),-9.61
21,O=C(N[C@@H]1C[C@@H]2CC[C@H]1C2)C1(Oc2ccc(Cl)cc2)CCNCC1,-5.26
